Screening data (PubChem BioAssay)
TRPC6 activator = mouse TRPC6 channel activation; 310,000 tested, 0.13% active; B-score at 10 µM; HEK293-TRPC6 membrane potential dye fluorescence; hits give high values; Q61143;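 active means B-score of the integrated fluorescence ratio above library mean plus 3 SD, and starting fluorescence ratio within library mean plus 5 SD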;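 further: higher score means more depolarization so channel activation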
TRPC6 inhibitor = inhibitors of mouse TRPC6 channel | Q61143 | HEK293-TRPC6, membrane potential dye, ACh-evoked depolarization; hits give low values | B-score at 10 µM | 310,000 tested, 1.1% active | AID 2553;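 active means B-score under library mean minus 3 SD, initial fluorescence not abnormally high, positive integrated signal ratio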;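 further: B-score derived from integrated fluorescence ratio over the kinetic read; more negative B-score means stronger inhibition of depolarization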
TRPC4 potent = allosterically enhances the mouse TRPC4 cation channel; HEK293 TRPC4beta/mu-opioid, DAMGO EC20, Fluo-4 Ca2+ flux; hits give high values; Q9QUQ5; B-score at 10 µM; AID 2227; 310,000 tested, 0.42% active;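 active means B-score of calcium response area above 5 SD of library B-scores, with initial fluorescence ratio within 5 SD of library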;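 further: B-score of integrated fluorescence ratio over time as area under calcium response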
TRPC4 inh = blocks the mouse TRPC4 cation channel; AID 2247; HEK293 TRPC4beta/mu-opioid, DAMGO-evoked Fluo4 calcium flux; hits give low values; B-score at 10 µM; 300,000 tested, 0.39% active;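 active means B-score over 3 SD under the library average, no early fluorescence shift, positive overall ratio signal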
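material = TRPC4beta/mu-opioid receptor HEK293 cell line | probe or stimulus = sequential submaximal and maximal DAMGO stimulation | compound dosing = one concentration per compound | measured by = Fluo4 Ca2+ flux fluorescence | evaluation = integrated fluorescence ratio relative to baseline, converted to per-well B score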
TRPC4 agonist = TRPC4 (mouse) channel activation | Q9QUQ5 | HEK293 TRPC4beta/mu-opioid, Fluo4 calcium fluorescence; hits give high values | B-score at 10 µM | 310,000 tested, 0.49% active | AID 2237;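 active means B-score above 5 SD of library B-scores, and initial fluorescence ratio not above library mean plus 5 SD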;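 further: positive B-score marks a calcium rise read as TRPC4 activation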
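system = HEK293 cells stably co-expressing mouse TRPC4beta and mu-opioid receptor | schedule = Fluo4 dye loading 45 min at room temperature, 110 s recording | measure = B-scored integrated calcium fluorescence ratio | signal = Fluo4 calcium-sensitive dye fluorescence, kinetic, 1 Hz baseline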
TRPC4 spec 2 = second selectivity test of TRPC6 inhibitors: effect on mouse TRPC4 | AID 2776 | inhibition, % at 10 µM | HEK293 TRPC4/MOR, membrane potential dye fluorescence; channel activated by saturating DAMGO dose | 920 tested, 42% active | shares compounds with TRPC6 inhibitor;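 active means compounds whose fluorescence signal differed from control wells by over 3 SD, either direction, in both duplicate plates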
TRPC4 spec = mouse TRPC4 off-target activity of TRPC6 inhibitors; AID 2777; HEK293 TRPC4/mu-opioid, membrane potential fluorescence; 920 tested, 61% active; shares compounds with TRPC6 inhibitor; activity change, negative = inhibition, % at 10 µM;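 active means rise or fall in signal beyond 3 SD of buffer-only wells in both replicate plates, either sign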;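 further: integrated kinetic ratio of fluorescence range over baseline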
HEK293 MPD ctr 2-1 = parental HEK293 nonspecific activity of TRPC6 inhibitors, second screen; shares compounds with TRPC6 inhibitor; parental HEK293 membrane potential dye fluorescence; maximal acetylcholine challenge after compound addition; signal change vs control, % at 10 µM; 920 tested, 31% active;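 active means membrane potential signal moving either way by over 3 SD of the maximum-effect control, in both duplicate plates, meaning non-specific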
HEK293 MPD ctr-1 = counter-screen for TRPC6 inhibitors: effect in parental HEK293 cells | 920 tested, 60% active | shares compounds with TRPC6 inhibitor | parental HEK293 membrane potential dye fluorescence | membrane potential signal change, % at 10 µM;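 active means membrane potential signal shifting up or down by more than 3 SD of buffer-only wells, on both duplicate plates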
HEK293 MPD ctr-2 = checks TRPC6 modulator effects in parental HEK293 cells; shares compounds with TRPC6 inhibitor; membrane potential dye fluorescence; membrane potential signal change, % at 10 µM; 2,400 tested, 51% active;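 active means membrane potential signal moves up or down beyond 5 SD from buffer-only wells, on both duplicate plates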
HEK293 MPD ctr 2-2 = second counter-screen for TRPC6 modulators: effect in parental HEK293 cells; shares compounds with TRPC6 inhibitor; membrane potential dye fluorescence; after compound, maximal acetylcholine stimulation; inhibition, % at 10 µM; 2,400 tested, 14% active;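 active means membrane potential signal drops by more than 5 SD from the mean control signal, in both duplicate plates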;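 further: plate controls were acetylcholine ECmax control wells for no effect and buffer only wells for full effect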
TRPC4/MOR mod = selectivity of TRPC6 modulators against mouse TRPC4 | HEK293 TRPC4/mu-opioid, membrane potential fluorescence | shares compounds with TRPC6 inhibitor | AID 488927 | percent change from control (negative = decrease, positive = increase), % at 10 µM | 2,400 tested, 69% active;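 active means membrane potential signal moved up or down beyond 5 SD of buffer control wells, in both duplicate plates, actives on both sides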;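 further: plate controls were assay buffer wells for no effect and DAMGO maximal-effect wells for full effect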
TRPC4/MOR inh 2 = second selectivity test of TRPC6 modulators against mouse TRPC4. HEK293 TRPC4/mu-opioid, membrane potential dye fluorescence; stimulated with maximal-effect DAMGO. 2,400 tested, 55% active. inhibition, % at 10 µM. AID 488928. shares compounds with TRPC6 inhibitor;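 active means drop in membrane potential signal beyond 5 SD of the control wells in both duplicate plates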;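 further: TRPC4 counter screen for TRPC6 hits run under conditions tuned for TRPC6 not TRPC4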
TRPC6 inh conf = mouse TRPC6 inhibitor confirmation | 3,300 tested, 43% active | shares compounds with TRPC6 inhibitor | AID 488960 | HEK293-TRPC6, membrane potential dye, ACh-evoked depolarization | inhibition, % at 10 µM;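 active means fluorescence ratio falls more than 5 SD below the full-stimulation control mean, in both duplicate runs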;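 further: integrated fluorescence ratio of peak minus minimum over baseline after agonist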
TRPC6 act conf = confirmation of mouse TRPC6 activators | shares compounds with TRPC6 inhibitor | HEK293-TRPC6 membrane potential dye fluorescence, FDSS | activation, % at 10 µM | 2,800 tested, 11% active;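 active means ratio signal rise beyond 5 SD above unstimulated control wells' mean, seen in both duplicate runs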;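 further: plate controls were buffer EC0 wells for no effect and acetylcholine ECmax response for full effect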
* marks the source's active call; other numbers are inactive results; i = inactive; x = no result given. Shown are actives, neighbours in structure and some others; about 2.3% of the full set was active somewhere.

SMILES | TRPC6 activator | TRPC6 inhibitor | TRPC4 potent | TRPC4 inh | TRPC4 agonist | HEK293 MPD ctr-2 | HEK293 MPD ctr 2-2 | TRPC4/MOR mod | TRPC4/MOR inh 2 | TRPC6 inh conf | TRPC6 act conf | others
Cc1nc(-n2nnc3ccccc32)c2c3c(sc2n1)CCCC3 | i | i | i | i | i | x | x | x | x | x | x
CN1CCN(c2nc3c(c(=O)[nH]c(=O)n3C)n2CCCSc2ncccn2)CC1 | i | -5.9* | i | i | i | -166%* | i | -30%* | i | i | i
CCc1nc(SCc2ccccc2C)n[nH]1 | i | i | i | i | i | x | x | x | x | x | x
COc1cc(C2C(C#N)=C(N)Oc3cc(N(C)C)ccc32)cc2c1OCO2 (stereo not given) | 12* | i | i | i | 64* | 256%* | i | 53%* | i | i | 62%*
Cc1ccc(NCc2nnc(SCC(=O)N3c4ccccc4Sc4ccccc43)o2)c(C)c1 | i | i | i | i | i | x | x | x | x | x | x
CCCCN(C)CCCNC(=O)CS(=O)Cc1nc(-c2ccc(OC)c(OC)c2)oc1C (stereo not given) | i | i | i | i | i | x | x | x | x | x | x
CN(C)/C=C1\Cc2ccccc2C1=O | i | i | i | i | i | x | x | x | x | x | x
Cc1ccc(N=Nc2c(N)[nH]n3c(=O)cc(-c4ccccc4)nc23)cc1 | i | -8.6* | i | i | i | x | x | x | x | 79%* | i | TRPC4 spec 2=52%*;TRPC4 spec=-17%*;HEK293 MPD ctr 2-1=i;HEK293 MPD ctr-1=-220%*
CCOC(=O)C1(CCc2ccccc2)CCN(Cc2nccn2CC)CC1 | i | i | i | i | i | x | x | x | x | x | x
O=S(=O)(NCCc1ccccc1)c1ccc(Br)cc1 | i | i | i | i | i | x | x | x | x | x | x
CN(C)CCCN(C(=O)c1ccco1)c1nc2c(F)cccc2s1 | i | -9.8* | i | i | i | x | x | x | x | 107%* | i | TRPC4 spec 2=18%*;TRPC4 spec=-32%*;HEK293 MPD ctr 2-1=26%*;HEK293 MPD ctr-1=-300%*
Cc1ccc(-c2n[nH]c(=S)n2/N=C/c2c(C)[nH]n(-c3ccccc3)c2=O)cc1 | i | i | i | i | i | x | x | x | x | x | x
COc1ccc(C(CNc2nc(-c3cccnc3)nc3ccccc23)N(C)C)cc1 (stereo not given) | i | -7.5* | i | i | 188* | -277%* | i | -38%* | 90%* | 55%* | i
N#Cc1c2c(c(NCCCN3CCOCC3)n3c1nc1ccccc13)CCC2 | i | -6* | i | i | i | -173%* | 70%* | -36%* | 52%* | 46%* | i
Cc1ccccc1C(=O)N/N=C/c1ccc([N+](=O)[O-])s1 | 12* | -6.1* | i | i | i | i | i | 13%* | i | i | i
